Columns and labels:
Format in all cases: functional
[1] = tested on: UACC-257; experiment: Cytotoxicity against human UACC257 cells assessed as cell growth at 0.01 uM after 48 hrs by sulforhodamine B assay; settings: UACC-257, 48 h, read-out: Activity
[2] = tested on: CAKI-1; experiment: Cytotoxicity against human Caki1 cells assessed as cell growth at 100 uM after 48 hrs by sulforhodamine B assay; settings: CAKI-1, 48 h, read-out: Activity
Method in brief: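 NCI-60 five-dose screen. Cells were grown in RPMI 1640 with 5% FBS and 2 mM L-glutamine and preincubated 24 h. Compound (DMSO stock) was tested at 0.01, 0.1, 1, 10 and 100 µM for 48 h at 37 °C. Cells were fixed in situ with cold TCA (final 10%) and stained with 0.4% SRB. A515 was read, and percent growth was calculated against time-zero and control plates.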

[3] = tested on: OVCAR-8; experiment: Growth inhibition of human OVCAR8 cells after 48 hrs by sulforhodamine B assay; settings: OVCAR-8, 48 h
Method in brief: (§1)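 Adherent NCI-60 lines were grown in RPMI 1640 with 5% FBS and 2 mM L-glutamine, plated at 5000–40,000 cells/well and preincubated 24 h. They were then exposed to five concentrations (0.01–100 µM, from a DMSO stock) for 48 h at 37 °C, 5% CO2. Cells were fixed with cold TCA (10% final, 60 min, 4 °C) and stained with 0.4% SRB. Dye was solubilized in 10 mM Tris base and A515 read. GI50 was derived from time-zero, control and treated absorbances.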

[4] = tested on: HOP-62; experiment: Cytotoxicity against human HOP62 cells assessed as cell growth at 10 uM after 48 hrs by sulforhodamine B assay; settings: HOP-62, 48 h, read-out: Activity
Method in brief: (§2)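 Five-dose NCI panel run at 0.01, 0.1, 1, 10 and 100 µM. Cells were in RPMI 1640 with 5% FBS and 2 mM L-glutamine, seeded at 5000–40,000 cells/well and pre-incubated 24 h. Drug was diluted from a DMSO stock into medium with 50 µg/ml gentamicin. Exposure was 48 h at 37 °C, 5% CO2. Cells were fixed with cold TCA and stained with 0.4% SRB, read at 515 nm. Percent growth came from time-zero, control and test absorbances.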

[5] = tested on: HT-29; experiment: Cytotoxicity against human HT-29 cells assessed as cell growth at 0.01 uM after 48 hrs by sulforhodamine B assay; settings: HT-29, 48 h, read-out: Activity; method in brief: as §2
[6] = tested on: OVCAR-5; experiment: Cytotoxicity against human OVCAR5 cells assessed as cell growth at 0.1 uM after 48 hrs by sulforhodamine B assay; settings: OVCAR-5, 48 h, read-out: Activity
[7] = tested on: SNB-19; experiment: Growth inhibition of human SNB19 cells after 48 hrs by sulforhodamine B assay; settings: SNB-19, 48 h; method in brief: as §1
[8] = tested on: COLO 205; experiment: Cytotoxicity against human COLO205 cells assessed as cell growth at 10 '-5 M after 48 hrs by sulforhodamine B assay; settings: COLO 205, 48 h, read-out: Activity
Method in brief: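 Primary NCI-60 single-dose screen at 10 µM. Cells were grown in RPMI 1640 with 5% FBS and 2 mM L-glutamine and plated 24 h before drug addition. Compound was solubilized in DMSO, then exposed for 48 h at 37 °C under 5% CO2. Cells were TCA-fixed and stained with SRB, and absorbance was read at 515 nm. Growth was expressed relative to time-zero and untreated controls.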

[9] = tested on: SN12C; experiment: Cytotoxicity against human SN12C cells assessed as cell growth at 1 uM after 48 hrs by sulforhodamine B assay; settings: read-out: Activity
[10] = tested on: LOX IMVI; experiment: Cytotoxicity against human LOXIMVI cells assessed as cell growth at 0.01 uM after 48 hrs by sulforhodamine B assay; settings: read-out: Activity
[11] = tested on: OVCAR-5; experiment: Cytotoxicity against human OVCAR5 cells assessed as cell growth at 0.01 uM after 48 hrs by sulforhodamine B assay; settings: OVCAR-5, 48 h, read-out: Activity
[12] = tested on: IGROV-1; experiment: Cytotoxicity against human IGROV1 cells assessed as cell growth at 0.01 uM after 48 hrs by sulforhodamine B assay; settings: IGROV-1, 48 h, read-out: Activity
[13] = tested on: SK-MEL-5; experiment: Cytotoxicity against human SK-MEL-5 cells assessed as cell growth at 10 uM after 48 hrs by sulforhodamine B assay; settings: SK-MEL-5, 48 h, read-out: Activity
[14] = tested on: COLO 205; experiment: Growth inhibition of human COLO205 cells after 48 hrs by sulforhodamine B assay; settings: COLO 205, 48 h; for CC50: read-out: LC50 (the source's name)
Method in brief: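 Cells were in RPMI 1640 with 5% FBS and pre-incubated 24 h. Read-out was TCA fixation, SRB staining and absorbance at 515 nm. GI50 was the concentration where [(Ti−Tz)/(C−Tz)]×100 = 50, taken from log concentration vs % growth curves. It is given as ">" the top concentration when not reached.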

[15] = tested on: NCI-H322M; experiment: Cytotoxicity against human NCI-H322M cells assessed as cell growth at 10 uM after 48 hrs by sulforhodamine B assay; settings: read-out: Activity
[16] = tested on: RXF 393; experiment: Cytotoxicity against human RXF393 cells assessed as cell growth at 100 uM after 48 hrs by sulforhodamine B assay; settings: RXF 393, 48 h, read-out: Activity
[17] = tested on: OVCAR-3; experiment: Cytotoxicity against human OVCAR3 cells assessed as cell growth at 10 '-5 M after 48 hrs by sulforhodamine B assay; settings: OVCAR-3, 48 h, read-out: Activity
[18] = Cytotoxicity against human Hs 578T cells assessed as cell growth at 0.01 uM after 48 hrs by sulforhodamine B assay; settings: read-out: Activity; method in brief: as §2
[19] = tested on: MDA-MB-231; experiment: Cytotoxicity against human MDA-MB-231 cells assessed as cell growth at 10 '-5 M after 48 hrs by sulforhodamine B assay; settings: MDA-MB-231, 48 h, read-out: Activity
[20] = tested on: IGROV-1; experiment: Cytotoxicity against human IGROV1 cells assessed as cell growth at 100 uM after 48 hrs by sulforhodamine B assay; settings: IGROV-1, 48 h, read-out: Activity
[21] = tested on: OVCAR-3; experiment: Cytotoxicity against human OVCAR3 cells assessed as cell growth at 0.1 uM after 48 hrs by sulforhodamine B assay; settings: OVCAR-3, 48 h, read-out: Activity
[22] = tested on: TK-10; experiment: Cytotoxicity against human TK10 cells assessed as cell growth at 100 uM after 48 hrs by sulforhodamine B assay; settings: TK-10, 48 h, read-out: Activity
[23] = tested on: UACC-257; experiment: Cytotoxicity against human UACC257 cells assessed as cell growth at 0.1 uM after 48 hrs by sulforhodamine B assay; settings: UACC-257, 48 h, read-out: Activity
[24] = tested on: SW-620; experiment: Cytotoxicity against human SW620 cells assessed as cell growth at 10 uM after 48 hrs by sulforhodamine B assay; settings: SW-620, 48 h, read-out: Activity
[25] = tested on: OVCAR-4; experiment: Cytotoxicity against human OVCAR4 cells assessed as cell growth at 0.1 uM after 48 hrs by sulforhodamine B assay; settings: OVCAR-4, 48 h, read-out: Activity
[26] = tested on: UO-31; experiment: Cytotoxicity against human UO31 cells assessed as cell growth at 10 '-5 M after 48 hrs by sulforhodamine B assay; settings: UO-31, 48 h, read-out: Activity
[27] = tested on: SW-620; experiment: Cytotoxicity against human SW620 cells assessed as cell growth at 0.1 uM after 48 hrs by sulforhodamine B assay; settings: SW-620, 48 h, read-out: Activity

| Structure (SMILES) | growth at 0.01 µM [1] | growth at 100 µM [2] | GI50 [3] | TGI [3] | growth at 10 µM [4] | growth at 0.01 µM [5] | growth at 0.1 µM [6] | GI50 [7] | LC50 (concentration causing 50% net cell kill) [7] | TGI [7] | growth at 10 µM [8] | growth at 1 µM [9] | growth at 0.01 µM [10] | growth at 0.01 µM [11] | growth at 0.01 µM [12] | growth at 10 µM [13] | TGI [14] | CC50 [14] | growth at 10 µM [15] | growth at 100 µM [16] | further results |
| --- | --- | --- | --- | --- | --- | --- | --- | --- | --- | --- | --- | --- | --- | --- | --- | --- | --- | --- | --- | --- | --- |
| Cc1ccc2nc(Nc3c(C)cccc3C)sc2c1 | 101% | 42% | 57.9 µM | > 100 µM | 39% | 98% | 106% | 5.83 µM | > 100 µM | > 100 µM | 32.2% | 65% | 94% | 93% | 107% | 33% | > 100 µM | > 100 µM | 67% | 24% | CC50 ([3]; read-out: LC50 (the source's name)): > 100 µM; growth at 10 µM [17]: 18.7%; growth at 0.01 µM [18]: 92%; growth at 10 µM [19]: 47%; growth at 100 µM [20]: 33%; growth at 0.1 µM [21]: 108%; growth at 100 µM [22]: 72%; growth at 0.1 µM [23]: 99%; growth at 10 µM [24]: 22%; growth at 0.1 µM [25]: 89%; growth at 10 µM [26]: 43.7%; growth at 0.1 µM [27]: 94% |
| Clc1cccc(Cl)c1Nc1nc2cccc(Cl)c2s1 | 102% | -75% | 1.15 µM | 2.83 µM | -93% | 100% | 92% | 1.34 µM | 6.74 µM | 3 µM | -90% | 46% | 94% | 102% | 114% | -95% | 2.81 µM | 5.67 µM | -83% | -40% | GI50 [14]: 1.4 µM; growth at 10 µM [17]: -61.4%; growth at 0.01 µM [18]: 87%; growth at 10 µM [19]: -66.8%; growth at 100 µM [20]: -55%; growth at 0.1 µM [21]: 97%; growth at 100 µM [22]: -67%; growth at 0.1 µM [23]: 101%; growth at 10 µM [24]: -86%; growth at 0.1 µM [25]: 83%; growth at 10 µM [26]: -55.1%; growth at 0.1 µM [27]: 91% |
